Converted amounts (≈) assume the structure as drawn.
System: Mycobacterium tuberculosis
Test: Antitubercular activity against multidrug-resistant Mycobacterium tuberculosis 08/00483E assessed as inhibition of bacterial growth measured for 7 days by REMA analysis
Assay type: functional
Conditions: 168 h, time 7 day
Method in brief: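 REMA: 2-fold dilutions in CMM MOD2 medium, wells inoculated at 1×10^6 CFU/mL, 7 days at 37 °C with 200 rpm agitation; resazurin (0.02% w/v in PBS pH 7.4, 5% Tween 80) then 6 h at room temperature; OD570 vs vehicle; MIC99 by modified Gompertz function; three biological replicates.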

`FC(F)(F)c1cc([C@H]2C[C@@H](CN3CCCC3)N2Cc2ccccc2Br)cc(C(F)(F)F)c1` (racemic) was tested, and the MIC99 was 16.8 µM (≈ 8.76 µg/mL).

— ChEMBL document CHEMBL5385915 (J Med Chem, 2024)
